Calls of active or inactive are those of the source. The calls are words filed in the database; no cut-off is given here.
Key:
[1] = test system: Mast/stem cell growth factor receptor Kit (Homo sapiens), P10721 [V654A]; test: Inhibition of TEL fused c-KIT V654A mutant (unknown origin) transfected in mouse BAF3 cells assessed as growth inhibition after 72 hrs by CCK8 assay; assay type: cell-based
Procedure, shortened: (§1)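 Tel-c-KIT-transformed BaF3 lines (IL-3 independent) kept in RPMI 1640 with 10% FBS, 2% L-glutamine and pen/strep. Cells at 1.5 to 5 × 10^4 cells/mL mixed with graded compound and incubated 72 h at 37 °C, 5% CO2. Viability by CCK-8 absorbance at 450 nm, normalized to DMSO. GI50 from dose–response fit.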

[2] = test system: Mast/stem cell growth factor receptor Kit (Homo sapiens), P10721 [A829P]; test: Inhibition of TEL fused c-KIT A829P mutant (unknown origin) transfected in mouse BAF3 cells assessed as growth inhibition after 72 hrs by CCK8 assay; assay type: cell-based; procedure, shortened: as §1
[3] = molecular target: T1, Mast/stem cell growth factor receptor Kit (Homo sapiens, UniProt P10721); test: Inhibition of TEL fused wild type c-KIT (unknown origin) transfected in mouse BaF3 cells assessed as reduction in phosphorylation at Y703 residue after 2 hrs by Western blot analysis; assay type: cell-based
[4] = molecular target: T1, Mast/stem cell growth factor receptor Kit; test: Inhibition of wild type c-KIT phosphorylation at Y703 residue in human COLO320DM cells after 2 hrs by Western blot analysis; assay type: cell-based
[5] = molecular target: Macrophage colony-stimulating factor 1 receptor (Homo sapiens, UniProt P07333); test: Binding affinity to wild-type human partial length CSF1R (I564 to S939 residues) expressed in bacterial expression system assessed as enzyme remaining activity at 1 uM by Kinomescan assay relative to control
Procedure, shortened: (§2)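 KINOMEscan competition binding panel of 468 kinases and mutants, compound at 1 μM; binding reported as percent of control.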

[6] = molecular target: Serine/threonine-protein kinase 25 (Homo sapiens, UniProt O00506); test: Binding affinity to wild-type human partial length STK25 (V14 to H295 residues) expressed in bacterial expression system assessed as enzyme remaining activity at 1 uM by Kinomescan assay relative to control; procedure, shortened: as §2
[7] = molecular target: Platelet-derived growth factor receptor beta (Homo sapiens, UniProt P09619); test: Inhibition of wild-type human partial length PDGFRB (V582 to Y1009 residues) expressed in bacterial expression system after 1 hr by Z-LYTE assay
GIST882 = test: Antiproliferative activity against human GIST882 cells harboring c-KIT K642E mutant incubated for 72 hrs by CCK8 assay; assay type: functional; details: GIST882, 72 h
Procedure, shortened: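 Adherent GIST cells seeded at 1.5-5 × 10^4 cells/mL and left overnight at 37 °C, 5% CO2. Medium then replaced with medium holding serial compound dilutions; 72 h incubation. Viability by CCK-8, absorbance at 450 nm, normalized to DMSO control; GI50 from dose-response fit.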

[8] = test system: Mast/stem cell growth factor receptor Kit (Homo sapiens), P10721 [UNDEFINED MUTATION]; test: Inhibition of c-KIT 560 to 578 deletion/T670I double mutant in human GISTT1 cells assessed as reduction in c-KIT autophosphorylation at Y823 residue at 0.1 uM to 3 uM after 1 hr by Western blot analysis; assay type: cell-based
Procedure, shortened: (§3)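 Serial compound dilutions applied for 1 h to GIST-T1, GIST-T1-T670I (CRISPR/Cas9 T670I knock-in, clone confirmed by Sanger sequencing) or GIST-5R cells in DMEM with 10% FBS. Cells then lysed and phospho-proteins detected by standard Western blotting.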

[9] = test system: Mast/stem cell growth factor receptor Kit (Homo sapiens), P10721 [UNDEFINED MUTATION]; test: Inhibition of c-KIT 560 to 578 deletion/T670I double mutant in human GISTT1 cells assessed as reduction in STAT3 phosphorylation after 1 hr by Western blot analysis; assay type: cell-based; procedure, shortened: as §3
[10] = AUC (0 to t) in Sprague-Dawley rat at 10 mg/kg, po measured after 5 to 720 mins by LC-tandem mass spectrometry analysis; assay type: ADME, organism-based; details: in vivo
Procedure, shortened: (§4)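 Male Sprague-Dawley rats (190-210 g), fasted 12 h, randomized into two groups: 1 mg/kg i.v. or 10 mg/kg p.o., both formulated in 10% DMSO/90% of 5% glucose water. Blood sampled at 2-720 min (i.v.) or 5-720 min (p.o.). Plasma protein-precipitated with methanol, caffeine internal standard, LC-MS/MS. Noncompartmental analysis; triplicate, ±SD.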

[11] = AUC (0 to infinity) in Sprague-Dawley rat at 10 mg/kg, po measured after 5 to 720 mins by LC-tandem mass spectrometry analysis; assay type: ADME, organism-based; set-up: dose 10 mg/kg, route oral, time infinity; details: in vivo; procedure, shortened: as §4
[12] = Half-life in Sprague-Dawley rat at 10 mg/kg, po measured after 5 to 720 mins by LC-tandem mass spectrometry analysis; assay type: ADME, organism-based; details: in vivo; procedure, shortened: as §4
[13] = Apparent volume of distribution in Sprague-Dawley rat at 10 mg/kg, po measured after 5 to 720 mins by LC-tandem mass spectrometry analysis; assay type: ADME, organism-based; details: in vivo; procedure, shortened: as §4
[14] = Oral bioavailability in mouse at 10 mg/kg measured after 5 to 720 mins by LC-tandem mass spectrometry analysis; assay type: ADME, organism-based; details: in vivo
Mus musculus [15] = test: Inhibition of c-KIT phosphorylation at Y703 residue in tumor of human GIST5R cells xenografted in nude mouse at 100 mg/kg, po administered as single dose and measured at 2 hrs; assay type: functional, organism-based
Procedure, shortened: (§5)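 Female nu/nu mice bearing subcutaneous GIST-5R xenografts (cells in Matrigel, right flank) given one oral gavage dose of 100 mg/kg in HKI suspension (0.5% methocellulose/0.4% Tween80 in ddH2O). Tumors collected over a 2 h time course; p-c-KIT, p-ERK and p-AKT assessed by Western blot; plasma drug levels monitored in parallel.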

Mus musculus [16] = test: Inhibition of c-KIT phosphorylation at Y823 residue in tumor of human GIST5R cells xenografted in nude mouse at 100 mg/kg, po administered as single dose and measured at 2 hrs; assay type: functional, organism-based; procedure, shortened: as §5
Mus musculus [17] = test: Inhibition of c-KIT phosphorylation at Y703 residue in tumor of human GIST5R cells xenografted in nude mouse at 100 mg/kg, po administered as single dose and measured after 2 hrs; assay type: functional, organism-based
Procedure, shortened: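 Female nu/nu mice bearing subcutaneous GIST-5R tumors (cells in Matrigel, right flank) given one oral dose of 100 mg/kg in 0.5% methylcellulose/0.4% Tween80. Tumors collected over a 2 h time course. p-c-KIT, p-ERK and p-AKT measured alongside plasma drug levels.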

Mus musculus [18] = test: Inhibition of c-KIT phosphorylation at Y823 residue in tumor of human GIST5R cells xenografted in nude mouse at 100 mg/kg, po administered as single dose and measured after 2 hrs; assay type: functional, organism-based; procedure, shortened: as §5
[19] = Antitumor activity against human GIST5R cells xenografted in nude mouse assessed as tumor weight at 50 mg/kg, po administered […] via gavage for 28 days (reference value: 0.59g); assay type: functional
Procedure, shortened: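 Female nu/nu mice (5 weeks old) given subcutaneous right-flank GIST-5R cells in Matrigel. Dosing began at tumors of 200-400 mm3; randomized, 4 mice per group. Daily oral dosing (QD) at 25, 50 or 100 mg/kg in 0.5% methylcellulose/0.4% Tween80, or vehicle alone, for 28 days. Body weight and tumor volume, (W²×L)/2, measured daily; mean±SEM.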

T1 sequence (P10721 whole entry, the tested form may be a part): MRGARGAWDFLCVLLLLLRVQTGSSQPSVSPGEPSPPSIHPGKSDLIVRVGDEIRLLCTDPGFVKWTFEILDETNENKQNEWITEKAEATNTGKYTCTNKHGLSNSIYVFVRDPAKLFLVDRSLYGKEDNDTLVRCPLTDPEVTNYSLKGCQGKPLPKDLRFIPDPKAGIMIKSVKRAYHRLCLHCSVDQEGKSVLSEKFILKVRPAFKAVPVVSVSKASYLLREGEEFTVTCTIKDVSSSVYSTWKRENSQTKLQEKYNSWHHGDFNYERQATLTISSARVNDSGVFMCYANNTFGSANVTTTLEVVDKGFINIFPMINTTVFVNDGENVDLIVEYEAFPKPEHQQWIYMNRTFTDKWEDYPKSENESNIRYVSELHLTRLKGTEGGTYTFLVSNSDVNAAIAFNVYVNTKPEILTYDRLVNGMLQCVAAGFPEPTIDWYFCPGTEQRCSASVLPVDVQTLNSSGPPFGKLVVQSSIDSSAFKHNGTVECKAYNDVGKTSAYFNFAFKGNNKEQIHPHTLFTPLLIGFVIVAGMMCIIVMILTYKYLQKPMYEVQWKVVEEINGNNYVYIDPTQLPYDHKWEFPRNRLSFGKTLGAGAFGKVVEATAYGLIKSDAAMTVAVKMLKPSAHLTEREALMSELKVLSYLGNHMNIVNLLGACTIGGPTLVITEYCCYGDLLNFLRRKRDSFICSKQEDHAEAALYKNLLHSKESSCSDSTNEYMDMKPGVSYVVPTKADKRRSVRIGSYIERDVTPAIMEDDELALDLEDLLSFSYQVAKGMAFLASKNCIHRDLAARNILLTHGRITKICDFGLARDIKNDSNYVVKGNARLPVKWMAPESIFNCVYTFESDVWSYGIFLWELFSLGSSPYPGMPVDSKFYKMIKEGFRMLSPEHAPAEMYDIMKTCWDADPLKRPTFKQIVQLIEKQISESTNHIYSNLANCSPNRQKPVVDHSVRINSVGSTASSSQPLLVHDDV
Chain of Mast/stem cell growth factor receptor Kit (Homo sapiens), P10721 [UNDEFINED MUTATION] (P10721 whole entry, looked up, stated change not applied): as the sequence (P10721 whole entry, the tested form may be a part) above
Chain of Platelet-derived growth factor receptor beta (P09619 whole entry, the tested form may be a part): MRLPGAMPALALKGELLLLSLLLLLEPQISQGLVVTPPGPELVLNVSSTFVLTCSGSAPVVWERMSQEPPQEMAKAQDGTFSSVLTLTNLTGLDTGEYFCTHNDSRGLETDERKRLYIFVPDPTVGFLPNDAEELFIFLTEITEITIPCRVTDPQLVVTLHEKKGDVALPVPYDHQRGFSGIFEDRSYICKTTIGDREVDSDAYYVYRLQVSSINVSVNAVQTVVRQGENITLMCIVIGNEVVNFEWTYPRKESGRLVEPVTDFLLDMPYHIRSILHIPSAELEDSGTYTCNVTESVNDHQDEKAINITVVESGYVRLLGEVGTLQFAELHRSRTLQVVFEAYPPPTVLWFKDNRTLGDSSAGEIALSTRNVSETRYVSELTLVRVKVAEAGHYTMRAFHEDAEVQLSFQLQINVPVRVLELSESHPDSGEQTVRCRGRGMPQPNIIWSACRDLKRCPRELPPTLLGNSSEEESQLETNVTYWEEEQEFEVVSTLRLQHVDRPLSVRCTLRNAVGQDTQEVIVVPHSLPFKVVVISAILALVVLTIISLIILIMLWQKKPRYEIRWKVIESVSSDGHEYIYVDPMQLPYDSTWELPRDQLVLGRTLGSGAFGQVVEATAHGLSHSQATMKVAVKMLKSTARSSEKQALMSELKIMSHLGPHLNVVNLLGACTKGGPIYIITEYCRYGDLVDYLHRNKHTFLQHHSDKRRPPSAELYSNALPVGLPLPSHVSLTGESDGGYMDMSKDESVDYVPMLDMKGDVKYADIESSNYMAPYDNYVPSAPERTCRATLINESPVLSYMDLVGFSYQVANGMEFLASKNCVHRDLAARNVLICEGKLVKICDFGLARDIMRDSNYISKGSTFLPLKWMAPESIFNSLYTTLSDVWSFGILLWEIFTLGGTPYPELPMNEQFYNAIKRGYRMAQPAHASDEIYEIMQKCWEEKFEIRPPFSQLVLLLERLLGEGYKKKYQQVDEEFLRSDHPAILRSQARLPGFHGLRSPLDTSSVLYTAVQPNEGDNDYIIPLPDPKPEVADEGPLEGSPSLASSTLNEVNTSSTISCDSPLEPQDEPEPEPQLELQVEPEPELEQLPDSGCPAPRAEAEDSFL
Chain of Serine/threonine-protein kinase 25 (O00506 whole entry, looked up, the tested form may be a part): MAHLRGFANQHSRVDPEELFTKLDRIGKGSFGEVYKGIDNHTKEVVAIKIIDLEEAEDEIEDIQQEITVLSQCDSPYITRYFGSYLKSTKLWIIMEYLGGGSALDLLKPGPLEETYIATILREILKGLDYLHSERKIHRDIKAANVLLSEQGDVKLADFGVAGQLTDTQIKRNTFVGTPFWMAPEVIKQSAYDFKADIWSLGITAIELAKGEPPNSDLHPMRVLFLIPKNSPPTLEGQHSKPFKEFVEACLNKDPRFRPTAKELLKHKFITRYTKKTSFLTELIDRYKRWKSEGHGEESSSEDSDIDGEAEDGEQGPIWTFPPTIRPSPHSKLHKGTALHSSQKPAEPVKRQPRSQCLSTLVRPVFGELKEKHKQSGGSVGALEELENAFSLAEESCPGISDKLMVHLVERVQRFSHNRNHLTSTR
Chain of Mast/stem cell growth factor receptor Kit (Homo sapiens), P10721 [V654A] (P10721 whole entry V654A, the tested form may be a part): as the sequence (P10721 whole entry, the tested form may be a part) above, with V654A counted along it
Chain of Mast/stem cell growth factor receptor Kit (Homo sapiens), P10721 [A829P] (P10721 whole entry A829P, the tested form may be a part): as the sequence (P10721 whole entry, the tested form may be a part) above, with A829P counted along it
Chain of Macrophage colony-stimulating factor 1 receptor (P07333 whole entry, the tested form may be a part): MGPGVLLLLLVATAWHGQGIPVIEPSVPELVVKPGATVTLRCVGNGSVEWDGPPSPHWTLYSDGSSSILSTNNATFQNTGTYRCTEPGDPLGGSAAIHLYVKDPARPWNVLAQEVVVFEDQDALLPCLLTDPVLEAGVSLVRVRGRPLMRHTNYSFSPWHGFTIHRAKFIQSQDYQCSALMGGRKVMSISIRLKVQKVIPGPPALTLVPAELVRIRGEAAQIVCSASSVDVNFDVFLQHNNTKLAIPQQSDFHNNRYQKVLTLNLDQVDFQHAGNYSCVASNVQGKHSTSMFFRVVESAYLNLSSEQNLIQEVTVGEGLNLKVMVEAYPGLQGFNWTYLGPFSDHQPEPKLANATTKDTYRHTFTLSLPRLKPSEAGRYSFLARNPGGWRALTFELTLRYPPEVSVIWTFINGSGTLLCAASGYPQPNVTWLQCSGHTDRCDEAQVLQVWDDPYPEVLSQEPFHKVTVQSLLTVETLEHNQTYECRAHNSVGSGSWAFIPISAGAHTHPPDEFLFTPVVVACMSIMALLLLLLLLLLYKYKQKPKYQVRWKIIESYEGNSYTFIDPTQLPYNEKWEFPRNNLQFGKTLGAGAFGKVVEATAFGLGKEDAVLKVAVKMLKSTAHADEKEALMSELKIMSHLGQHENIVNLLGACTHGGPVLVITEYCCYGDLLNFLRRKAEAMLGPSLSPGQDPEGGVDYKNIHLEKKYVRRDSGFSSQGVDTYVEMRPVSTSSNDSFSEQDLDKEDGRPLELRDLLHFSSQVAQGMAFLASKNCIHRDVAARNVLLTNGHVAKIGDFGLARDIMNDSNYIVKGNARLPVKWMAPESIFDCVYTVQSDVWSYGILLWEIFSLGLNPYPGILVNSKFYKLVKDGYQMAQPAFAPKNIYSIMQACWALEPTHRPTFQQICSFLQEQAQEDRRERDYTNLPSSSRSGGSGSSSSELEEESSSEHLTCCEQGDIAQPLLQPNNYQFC

O=C(CC(=O)Nc1ccc2c(/C=C/c3ccccn3)n[nH]c2c1)Nc1cccc(F)c1
GI50 [1]: 0.525 µM
GI50 [2]: 6 µM
EC50 [3]: > 1 µM
EC50 [4]: 1.81 µM
Activity [5]: 0%
Activity [6]: 0%
IC50 [7]: 2.08 µM
GI50 (GIST882): 0.296 µM
inhibition [8]: Active
inhibition [9]: Dose-dependent effect
AUC(0-t) [10]: 712 ng·h/mL
AUC(0-inf) [11]: 809 ng·h/mL
half-life [12]: 4.9 h
Vz [13]: 86.8 L/kg
bioavailability [14]: 16.4%
inhibition (Mus musculus [15]): Active
inhibition (Mus musculus [16]): Active
inhibition (Mus musculus [17]): inactive
inhibition (Mus musculus [18]): inactive
Activity [19]: 0.25 g

Source: ChEMBL document CHEMBL4304743, “Discovery of ( E)- N1-(3-Fluorophenyl)- N3-(3-(2-(pyridin-2-yl)vinyl)-1 H-indazol-6-yl)malonamide (CHMFL-KIT-033) as a Novel c-KIT T670I Mutant Selective Kinase Inhibitor for Gastrointestinal Stromal Tumors (GISTs)” (J Med Chem, 2019)
